This is an account of results in PubChem BioAssay AID493228 (Broad Institute, 2011).

In general, AC50 refers to the concentration giving half of the maximal activity seen.

Where “and” joins values, the source holds several entries; their conditions need not be identical. Identical values can stand only once. Results filed as inconclusive are left out. Calls of active or inactive are those of the source.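 The calls were made as follows: active = fitted dose curve passes 500% activation at or below the top valid tested dose; inconclusive = no clear call, values can overlap the other calls; inactive = the rest, opposite-direction activity included.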

System in the first experiment: not listed separately
In words: HRE-luciferase activation under added iron, dose response, mechanism study for HIF activator project, cell-based, iron medium, luminescence, U2OS, dry powder (AID 493228). The note with it: U2OS HRE-luciferase reporter, iron medium, luminescence; at 38 µM (top of the series). In a few lines: (§1)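 system = U2OS 3×HRE-luciferase reporter cells | input = 6,000 cells/well | compound = 8 concentrations, 3-fold spacing | technique = luciferase luminescence with Steady-Glo reagent | buffer or medium = medium supplemented with ferric nitrate, 50 µM final | timing = 24 h cell plating, 24 h compound exposure, 37 °C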
In the case of `O=C(c1cc(-c2ccccc2)on1)N1CCC(N2CCCC2)CC1`, the activation is 0.413% (inactive). Same read-out and setting: the value for `C[C@@H](Nc1nc(-c2ccccn2)nnc1-c1ccccc1)C1CCCCC1` was 419% (inactive); that for `Oc1ccc(CNC2Cc3ccccc3C2)c2cccnc12` was -87.7% (inactive); that for `O=C(Nc1ncc2ccccc2n1)c1cc(-c2ccccc2)on1` was 196% (inactive). Same read-out and setting: with `O=C(Nc1ccc2ccccc2n1)c1cc(-c2ccccc2)on1` the figure was 10.3% (inactive).

With `c1ccc(-c2nnc(-c3ccccn3)nc2N2CCC(C3CCCCC3)C2)cc1` (stereo not given), the activation was 17.7% (inactive). On the same count and under the same terms, with `Oc1ccc(CN2CCC3CCCCC3C2)c2cccnc12` (stereo not given) the figure was -92.3% (inactive); with `c1ccc(-c2nnc(-c3ccccn3)nc2Nc2nc3ccccc3s2)cc1`, -17.3% (inactive). On the same count and under the same terms, the value for `O=C(Nc1nc(-c2ccccc2)cs1)c1cc(-c2ccccc2)on1` was -5.37% (inactive). Same read-out and setting: with `c1ccc(-c2nnc(Nc3nc(-c4ccccn4)nnc3-c3ccccc3)s2)cc1` the figure was 67% (inactive); with `Cc1cccc(NC(=O)c2cc(-c3ccccc3)on2)n1`, 47.5% (inactive); with `CC1CN(Cc2ccc(O)c3ncccc23)CC(C)O1` (stereo not given), -85.2% (inactive). For the compound `Cc1ccccc1CNC(=O)c1cc(-c2ccccc2)on1`, the activation was 40.9% (inactive). Still for that read-out and setting: with `Oc1ccc(CN2CCc3ccccc3C2)c2cccnc12` the figure was -88.2% (inactive) and -90.7% (inactive); with `c1ccc(-c2cccc(CNc3nc(-c4ccccn4)nnc3-c3ccccc3)c2)cc1`, 113% (inactive). Same read-out and setting: the value for `O=C(Nc1cnc2ccccc2c1)c1cc(-c2ccccc2)on1` was 26% (inactive). Same read-out and setting: the value for `Oc1ccc(CNC2CCc3ccccc32)c2cccnc12` (stereo not given) was -90.3% (inactive); that for `c1ccc(-c2nnc(-c3ccccn3)nc2Nc2cnc3ccccc3n2)cc1` was 299% (inactive).

As to `c1ccc(-c2nnc(-c3ccccn3)nc2NCCCN2CCOCC2)cc1`, the activation was 168% (inactive). Regarding `CN(C)CCNC(=O)c1cc(-c2ccccc2)on1`, the activation was 36.8% (inactive).

With `O=C(NCCN1CCCCC1)c1cc(-c2ccccc2)on1`, the activation is 64.1% (inactive). As to `OCCCNc1nc(-c2ccccn2)nnc1-c1ccccc1`, the activation is 310% (inactive).

For the compound `CC(C)(C)OC(=O)N1CCN(Cc2ccc(O)c3ncccc23)CC1`, the activation was 10.8% (inactive). Consider `c1ccc(-c2csc(Nc3nc(-c4ccccn4)nnc3-c3ccccc3)n2)cc1`, for which the activation is 73.9% (inactive). On to `CN1CCN(c2nc(-c3ccccn3)nnc2-c2ccccc2)CC1`, for which the activation is 315% (inactive).

Regarding `O=C(NCc1ccccc1)c1cc(-c2ccccc2)on1`, the activation is 65.7% (inactive).

For the compound `C=CCNc1nc(-c2ccccn2)nnc1-c1ccccc1`, the activation is 288% (inactive). Same read-out and setting: with `O=C(Nc1cn2ccccc2n1)c1cc(-c2ccccc2)on1` the figure was 36% (inactive); with `CN1CCN(C(=O)c2cc(-c3ccccc3)on2)CC1`, 4.95% (inactive); with `c1ccc(-c2nnc(-c3ccccn3)nc2N2CCC(c3ccccc3)C2)cc1` (stereo not given), 313% (inactive).

As to `CC(C)(C)c1ccc(CNc2nc(-c3ccccn3)nnc2-c2ccccc2)cc1`, the activation is 246% (inactive). Still for that read-out and setting: with `Cn1c(-c2ccccc2)cnc1NC(=O)c1cc(-c2ccccc2)on1` the figure was 23.2% (inactive); with `Cc1cccc(Nc2nc(-c3ccccn3)nnc2-c2ccccc2)n1`, 306% (inactive); with `COc1ccccc1N1CCN(Cc2ccc(O)c3ncccc23)CC1`, -77.4% (inactive).

In the case of `c1ccc(-c2nnc(-c3ccccn3)nc2NCCc2ccccn2)cc1`, the activation is 460% (inactive). Still for that read-out and setting: with `Oc1ccc(CN2CCC(Cc3ccccc3)CC2)c2cccnc12` the figure was 27% (inactive); with `c1ccc(-c2nnc(-c3ccccn3)nc2NCc2cccnc2)cc1`, 402% (inactive). On the same count and under the same terms, the value for `O=C(NC1Cc2ccccc2C1)c1cc(-c2ccccc2)on1` was 175% (inactive); that for `Cn1c(-c2ccccc2)cnc1Nc1nc(-c2ccccn2)nnc1-c1ccccc1` was -7.02% (inactive); that for `Cn1c(NC(=O)c2cc(-c3ccccc3)on2)nc2ccccc21` was 4.17% (inactive). On the same count and under the same terms, the value for `O=C(c1cc(-c2ccccc2)on1)N1CCN(c2ccncc2)CC1` was -9.52% (inactive). As for `O=C(NC1CCc2ccccc2C1)c1cc(-c2ccccc2)on1` (stereo not given), the activation is 2.06% (inactive). The same measure, in the same setting: the value for `O=C(c1cc(-c2ccccc2)on1)N1CCC(N2CCOCC2)CC1` was 9.93% (inactive); that for `Cc1ccc(Nc2nc(-c3ccccn3)nnc2-c2ccccc2)cn1` was 473% (inactive); that for `Cc1ccc(CNC(=O)c2cc(-c3ccccc3)on2)cc1` was 13.2% (inactive).

Consider `O=C(Nc1nnc(-c2ccccc2)s1)c1cc(-c2ccccc2)on1`, for which the activation was -5.78% (inactive). Same read-out and setting: the value for `OCC1CCN(Cc2ccc(O)c3ncccc23)CC1` was -91.5% (inactive).

With `O=C(Nc1nc2ccccc2s1)c1cc(-c2ccccc2)on1`, the activation was 22.7% (inactive).

Consider `CN(C)c1nc(-c2ccccn2)nnc1-c1ccccc1`, for which the activation was 80.9% (inactive). Regarding `O=C(Nc1ncc(-c2ccccc2)o1)c1cc(-c2ccccc2)on1`, the activation was 22.7% (inactive). Consider `c1ccc(-c2nnc(-c3ccccn3)nc2NCC2CC2)cc1`, for which the activation is 392% (inactive). Same read-out and setting: the value for `N#CC1(c2ccccc2)CCN(Cc2ccc(O)c3ncccc23)CC1` was 10.5% (inactive); that for `c1ccc(-c2cnc(Nc3nc(-c4ccccn4)nnc3-c3ccccc3)s2)cc1` was -26.9% (inactive); that for `Cc1ccc(NC(=O)c2cc(-c3ccccc3)on2)cn1` was -1.64% (inactive). Still for that read-out and setting: the value for `c1ccc(-c2nnc(-c3ccccn3)nc2NCC2CCOCC2)cc1` was 226% (inactive).

A further experiment relates to U2OS HRE-luciferase reporter, iron medium, luminescence. The experiment is described as above.
Details: not given
In a few lines:
as §1
Turning to `c1ccc(-c2ccc(CNc3nc(-c4ccccn4)nnc3-c3ccccc3)cc2)cc1`, the concentration at half-maximal activity (AC50) was 9.24 µM. For `CC(C)(C)CCNC(=O)c1cc(-c2ccccc2)on1`, the AC50 is 23.1 µM.

As for `O=C(NCC1CC1)c1cc(-c2ccccc2)on1`, the AC50 is 7.37 µM.

For the compound `Cc1ccccc1CNc1nc(-c2ccccn2)nnc1-c1ccccc1`, the half-maximal activity concentration (AC50) is 25 µM. Same read-out and setting: the value for `C[C@@H](Nc1nc(-c2ccccn2)nnc1-c1ccccc1)c1ccccc1` was 20.7 µM. Consider `O=C(NCCCO)c1cc(-c2ccccc2)on1`, for which the AC50 is 7.47 µM. Take `COc1ccc(CNc2nc(-c3ccccn3)nnc2-c2ccccc2)cc1`: the AC50 was 14.3 µM. In the case of `O=C(NCCCN1CCOCC1)c1cc(-c2ccccc2)on1`, the AC50 was 12 µM.

Take `c1ccc(-c2nnc(-c3ccccn3)nc2N2CCC(N3CCOCC3)CC2)cc1`: the half-maximal activity concentration (AC50) is 36 µM. In the case of `c1ccc(-c2nnc(-c3ccccn3)nc2NCc2ccccn2)cc1`, the AC50 was 27.7 µM. The same measure, in the same setting: with `CC(C)(C)CCNc1nc(-c2ccccn2)nnc1-c1ccccc1` the figure was 17 µM and 16.2 µM; with `c1ccc(CNc2nc(-c3ccccn3)nnc2-c2ccccc2)cc1`, 17 µM. The same measure, in the same setting: the value for `c1ccc(-c2nnc(-c3ccccn3)nc2NCCN2CCOCC2)cc1` was 31.7 µM. On to `O=C(NCCN1CCOCC1)c1cc(-c2ccccc2)on1`, for which the AC50 is 12.4 µM. Still for that read-out and setting: the value for `COc1cccc(CNc2nc(-c3ccccn3)nnc2-c2ccccc2)c1` was 22.8 µM; that for `Clc1cccc(CNc2nc(-c3ccccn3)nnc2-c2ccccc2)c1` was 17.9 µM. Still for that read-out and setting: the value for `Cc1cccc(CNc2nc(-c3ccccn3)nnc2-c2ccccc2)c1` was 17.3 µM. Still for that read-out and setting: with `O=C(NCCCCO)c1cc(-c2ccccc2)on1` the figure was 2.72 µM.

`Cc1ccc(CNc2nc(-c3ccccn3)nnc2-c2ccccc2)cc1C`: the concentration at half-maximal activity (AC50) was 13.6 µM. Same read-out and setting: with `CCCCNC(=O)c1cc(-c2ccccc2)on1` the figure was 7.93 µM.

Consider `c1ccc(CCNc2nc(-c3ccccn3)nnc2-c2ccccc2)cc1`, for which the concentration at half-maximal activity (AC50) was 20.9 µM. For `CC(Nc1nc(-c2ccccn2)nnc1-c1ccccc1)c1ccccc1` (stereo not given), the AC50 was 23.2 µM.

Take `c1ccc(-c2nnc(-c3ccccn3)nc2NCC2CCCCC2)cc1`: the AC50 is 18.2 µM. Same read-out and setting: with `C[C@H](Nc1nc(-c2ccccn2)nnc1-c1ccccc1)C1CCCCC1` the figure was 18.9 µM. `O=C(NCCCn1ccnc1)c1cc(-c2ccccc2)on1`: the half-maximal activity concentration (AC50) is 6.23 µM.
